The source made the active and inactive calls. The calls are words filed in the database; no cut-off is given here.
Assays:
[1] = Neurotoxicity in ip dosed albino CF1 mouse by rotorod test; type: toxicity, organism-based; conditions: in vivo
Mus musculus [2] = test: Protection index, ratio of TD50 for neurotoxicity in ip dosed albino CF1 mouse by rotorod test to ED50 for anticonvulsant activity in ip dosed albino CF1 mouse by 6 Hz psychomotor seizure test; type: functional
Mus musculus [3] = test: Neurotoxicity in ip dosed albino CF1 mouse assessed as time to peak effect by rotorod test; type: toxicity, organism-based; conditions: in vivo
Mus musculus [4] = test: Anticonvulsant activity against 6 Hz psychomotor seizure in ip dosed albino CF1 mouse by minimal clonic seizure test; type: functional
Mus musculus [5] = test: Anticonvulsant activity against 6 Hz psychomotor seizure in ip dosed albino CF1 mouse assessed as time to peak effect by minimal clonic seizure test; type: functional
Mus musculus [6] = test: Anticonvulsant activity in albino CF1 mouse assessed as assessed as protection against 6 Hz psychomotor seizure at 75 mg/kg, ip after 4 hrs by minimal clonic seizure test; type: functional; conditions: route intraperitoneal
In short: (§1)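 Male CF-1 mice, groups of four, dosed ip in 0.5% methylcellulose/water suspension, then challenged by 6-Hz corneal stimulation at 32 mA (0.2 ms pulses, 3 s, constant current) at 0.25, 0.5, 1, 2 or 4 h; count of mice out of four protected from stunned posture/clonic seizure.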

Mus musculus [7] = test: Anticonvulsant activity in albino CF1 mouse assessed as assessed as protection against 6 Hz psychomotor seizure at 75 mg/kg, ip after 2 hrs by minimal clonic seizure test; type: functional; conditions: route intraperitoneal; in short: as §1
Mus musculus [8] = test: Anticonvulsant activity in albino CF1 mouse assessed as assessed as protection against 6 Hz psychomotor seizure at 75 mg/kg, ip after 1 hr by minimal clonic seizure test; type: functional; conditions: route intraperitoneal; in short: as §1
Mus musculus [9] = test: Anticonvulsant activity in albino CF1 mouse assessed as assessed as protection against 6 Hz psychomotor seizure at 75 mg/kg, ip after 0.5 hr by minimal clonic seizure test; type: functional; conditions: route intraperitoneal; in short: as §1
Mus musculus [10] = test: Anticonvulsant activity in albino CF1 mouse assessed as assessed as protection against 6 Hz psychomotor seizure at 75 mg/kg, ip after 0.25 hr by minimal clonic seizure test; type: functional; conditions: route intraperitoneal; in short: as §1
Rattus norvegicus [11] = test: Neurotoxicity in po dosed albino Sprague-Dawley rat assessed as time to peak effect by rotorod test; type: toxicity, organism-based; conditions: in vivo
Rattus norvegicus [12] = test: Anticonvulsant activity against […] subcutaneous pentylenetetrazole-induced convulsion in po dosed albino Sprague-Dawley rat assessed as time to peak effect; type: functional
Rattus norvegicus [13] = test: Anticonvulsant activity against maximal electroshock-induced seizures in po dosed albino Sprague-Dawley rat assessed as time to peak effect; type: functional
Rattus norvegicus [14] = test: Protection index, ratio of TD50 for neurotoxicity in po dosed albino Sprague-Dawley rat by rotorod test to ED50 for anticonvulsant activity in po dosed albino Sprague-Dawley rat by scPTZ test; type: functional
In short: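 Male Sprague-Dawley rats, compound suspended in 0.5% methylcellulose/water and given orally; tested at the time of peak effect. scPTZ: 70 mg/kg pentylenetetrazole sc; the end-point is clonic seizures lasting at least 5 s. Rotarod: motor impairment is failure to keep balance for 1 min in each of three trials. Groups of at least eight rats received several doses until at least three points fell within 10–90% effect. ED50, TD50 and 95% confidence intervals were derived by regression; PI = TD50/ED50.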

Rattus norvegicus [15] = test: Protection index, ratio of TD50 for neurotoxicity in po dosed albino Sprague-Dawley rat by rotorod test to ED50 for anticonvulsant activity in po dosed albino Sprague-Dawley rat by MES test; type: functional
[16] = Neurotoxicity in po dosed albino Sprague-Dawley rat assessed as minimum motor impairment by rotorod test; type: toxicity, organism-based; conditions: in vivo
Rattus norvegicus [17] = test: Anticonvulsant activity in po dosed albino Sprague-Dawley rat assessed as protection against subcutaneous pentylenetetrazole-induced convulsion; type: functional
Rattus norvegicus [18] = test: Anticonvulsant activity in albino Sprague-Dawley rat assessed as protection against maximal electroshock-induced seizures at 30 mg/kg, po measured after 4 hrs; type: functional
In short: (§2)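 Male Sprague-Dawley rats, four per group, dosed p.o. at 30 mg/kg in 0.5% methylcellulose/water suspension; MES test at 0.25, 0.5, 1, 2 and 4 h, motor impairment examined in parallel; number of rats out of four protected.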

Rattus norvegicus [19] = test: Anticonvulsant activity in albino Sprague-Dawley rat assessed as protection against maximal electroshock-induced seizures at 30 mg/kg, po measured after 2 hrs; type: functional; in short: as §2
Rattus norvegicus [20] = test: Anticonvulsant activity in po dosed albino Sprague-Dawley rat assessed as protection against maximal electroshock-induced seizures; type: functional
Rattus norvegicus [21] = test: Anticonvulsant activity in albino Sprague-Dawley rat assessed as protection against maximal electroshock-induced seizures at 30 mg/kg, po measured after 1 hr; type: functional; in short: as §2
Rattus norvegicus [22] = test: Anticonvulsant activity in albino Sprague-Dawley rat assessed as protection against maximal electroshock-induced seizures at 30 mg/kg, po measured after 0.5 hr; type: functional; in short: as §2
Rattus norvegicus [23] = test: Anticonvulsant activity in albino Sprague-Dawley rat assessed as protection against maximal electroshock-induced seizures at 30 mg/kg, po measured after 0.25 hr; type: functional; in short: as §2
Mus musculus [24] = test: Toxicity in albino CF1 mouse assessed as myoclonic jerks at 300 mg/kg, ip measured after 0.5 hr by rotorod test; type: organism-based; parameters: dose 300 mg/kg, route intraperitoneal; conditions: in vivo
Mus musculus [25] = test: Neurotoxicity in albino CF1 mouse assessed as minimum motor impairment at 300 mg/kg, ip measured after 4 hrs by rotorod test; type: toxicity, organism-based; parameters: dose 300 mg/kg, route intraperitoneal; conditions: in vivo
In short: (§3)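 Male CF-1 mice given ip suspension in 0.5% methylcellulose/water at 30, 100 and 300 mg/kg; MES, scPTZ (pentylenetetrazole 85 mg/kg sc, CD97 dose for clonic seizures ≥5 s) and rotarod (inability to hold balance 1 min in each of three trials) assessed at 0.5 and 4 h; value is minimum dose active in half or more animals.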

Mus musculus [26] = test: Neurotoxicity in ip dosed albino CF1 mouse assessed as minimum motor impairment in half or more animals measured after 0.5 hrs by rotorod test; type: toxicity, organism-based; conditions: in vivo; in short: as §3
Mus musculus [27] = test: Anticonvulsant activity in albino CF1 mouse assessed as protection against subcutaneous pentylenetetrazole-induced convulsion at 300 mg/kg, ip measured after 0.5 hrs; type: functional, organism-based; parameters: dose 300 mg/kg; in short: as §3
Mus musculus [28] = test: Anticonvulsant activity in ip dosed albino CF1 mouse assessed as protection against maximal electroshock-induced seizures in half or more animals measured after 0.5 hr; type: functional; conditions: read-out: MED; in short: as §3
Mus musculus [29] = test: Anticonvulsant activity in ip dosed albino CF1 mouse assessed as protection against maximal electroshock-induced seizures in half or more animals measured after 4 hrs; type: functional; conditions: read-out: MED; in short: as §3
Mus musculus [30] = test: Neurotoxicity in albino CF1 mouse assessed as minimum motor impairment at 300 mg/kg, ip measured after 0.5 hr by rotorod test; type: toxicity, organism-based; parameters: dose 300 mg/kg, route intraperitoneal; conditions: in vivo; in short: as §3
Mus musculus [31] = test: Anticonvulsant activity in ip dosed albino CF1 mouse assessed as protection against subcutaneous pentylenetetrazole-induced convulsion in half or more animals measured after 4 hrs; type: functional; conditions: albino CF1, 4 h, read-out: MED; in short: as §3
Mus musculus [32] = test: Anticonvulsant activity in ip dosed albino CF1 mouse assessed as protection against subcutaneous pentylenetetrazole-induced convulsion in half or more animals measured after 0.5 hr; type: functional; conditions: albino CF1, 0.5 h, read-out: MED; in short: as §3
Mus musculus [33] = test: Anticonvulsant activity in albino CF1 mouse assessed as protection against maximal electroshock-induced seizures at 300 mg/kg, ip measured after 0.5 hr; type: functional, organism-based; parameters: dose 300 mg/kg; in short: as §3
Mus musculus [34] = test: Anticonvulsant activity in albino CF1 mouse assessed as protection against maximal electroshock-induced seizures at 300 mg/kg, ip measured after 4 hrs; type: functional, organism-based; parameters: dose 300 mg/kg; in short: as §3
Mus musculus [35] = test: Neurotoxicity in ip dosed albino CF1 mouse assessed as minimum motor impairment in half or more animals measured after 4 hrs by rotorod test; type: toxicity, organism-based; conditions: in vivo; in short: as §3
Mus musculus [36] = test: Anticonvulsant activity in albino CF1 mouse assessed as protection against subcutaneous pentylenetetrazole-induced convulsion at 300 mg/kg, ip measured after 4 hrs; type: functional, organism-based; parameters: dose 300 mg/kg; in short: as §3

SMILES	Time (Rattus norvegicus [11])	Time (Rattus norvegicus [12])	Time (Rattus norvegicus [13])	Ratio TD50/ED50 (Rattus norvegicus [14])	Ratio TD50/ED50 (Rattus norvegicus [15])	TD50 [16]	ED50 (Rattus norvegicus [17])	Activity (Rattus norvegicus [18])	Activity (Rattus norvegicus [19])	ED50 (Rattus norvegicus [20])	Activity (Rattus norvegicus [21])	Activity (Rattus norvegicus [22])	Activity (Rattus norvegicus [23])	Activity (Mus musculus [25])	MED (Mus musculus [26])	Activity (Mus musculus [27])	minimal effective dose (Mus musculus [28])	minimal effective dose (Mus musculus [29])	also measured
O=C1CC(c2ccccc2Cl)C(=O)N1CN1CCC(Cc2ccccc2)CC1 (racemic)	1 h	1 h	1 h	>4.68	>13.28	> 500 mg/kg	107 mg/kg	inactive	25%	37.6 mg/kg	75%	75%	25%	Non-toxic	300 mg/kg	inactive	300 mg/kg	100 mg/kg	TD50 [1]: 275 mg/kg; Ratio TD50/ED50 (Mus musculus [2]): 3.26; Time (Mus musculus [3]): 0.5 h; ED50 (Mus musculus [4]): 84.6 mg/kg; Time (Mus musculus [5]): 0.5 h; Activity (Mus musculus [6]): 0%; Activity (Mus musculus [7]): 25%; Activity (Mus musculus [8]): 0%; Activity (Mus musculus [9]): 75%; Activity (Mus musculus [10]): 0%; MED (Mus musculus [24]): 100 mg/kg
CCC1(C)CC(=O)NC1=O (configuration not stated) [ETHOSUXIMIDE]	1 h	1 h	1 h	>2.99	–	> 500 mg/kg	–	–	–	> 500 mg/kg	–	–	–	Non-toxic	–	–	–	–	Activity (Mus musculus [30]): Non-toxic; minimal effective dose (Mus musculus [31]): 300 mg/kg; minimal effective dose (Mus musculus [32]): 100 mg/kg; Activity (Mus musculus [33]): inactive; Activity (Mus musculus [34]): inactive
O=C1NC(=O)C(c2ccccc2)(c2ccccc2)N1 [PHENYTOIN]	1 h	1 h	1 h	–	>3.6	> 100 mg/kg	> 500 mg/kg	75%	75%	–	75%	100%	25%	–	100 mg/kg	inactive	30 mg/kg	30 mg/kg	MED (Mus musculus [35]): 100 mg/kg; Activity (Mus musculus [36]): inactive
CCCC(CCC)C(=O)O [VALPROIC ACID]	1 h	1 h	1 h	–	–	–	646 mg/kg	–	–	–	–	–	–	–	–	–	–	–	–

Reference: ChEMBL document CHEMBL2440012, “Design, synthesis and anticonvulsant properties of new N-Mannich bases derived from 3-phenylpyrrolidine-2,5-diones” (Bioorg Med Chem, 2013)
